Screening results: PubChem BioAssay, The Scripps Research Institute Molecular Screening Center
Sampled rows, rich in hits. Any-hit rate of the full collection: about 1.9%.
M4 ag: CHRM4 agonism in calcium assay; CHO-K1 hM4/Gqi5, Fluo-8 calcium fluorescence; vehicle 0%, full acetylcholine response 100%; activation, % at 3 µM; P08173; AID 624127; 0.14% of 360,000 active;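 active = activation above the run mean over all test wells plus 3 SD, cut at about 32% in these data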;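 note: peak over basal fluorescence ratio per well then scaled between controls; 0% = DMSO wells and 100% = acetylcholine at EC100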
Target sequence (P08173 whole entry, looked up): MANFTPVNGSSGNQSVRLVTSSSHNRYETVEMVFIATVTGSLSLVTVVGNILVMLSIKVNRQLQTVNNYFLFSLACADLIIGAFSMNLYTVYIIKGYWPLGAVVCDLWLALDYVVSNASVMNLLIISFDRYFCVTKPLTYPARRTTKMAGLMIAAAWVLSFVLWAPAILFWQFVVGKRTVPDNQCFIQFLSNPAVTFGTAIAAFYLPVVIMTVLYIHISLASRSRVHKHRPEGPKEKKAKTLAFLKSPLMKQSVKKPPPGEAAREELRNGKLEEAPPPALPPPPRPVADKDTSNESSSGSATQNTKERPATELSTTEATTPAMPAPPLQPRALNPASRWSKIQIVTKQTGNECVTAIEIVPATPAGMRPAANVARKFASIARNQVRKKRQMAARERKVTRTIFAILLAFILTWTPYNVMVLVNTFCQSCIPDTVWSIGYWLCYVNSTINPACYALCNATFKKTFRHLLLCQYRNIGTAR
M4 PAM: CHRM4 positive allosteric modulation | CHO-K1 hM4/Gqi5, Fluo-8 calcium fluorescence, ACh EC20; 0% = ACh EC20, 100% = maximal ACh | activation, % at 3 µM | 0.4% of 360,000 active | AID 624126;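 active = activation above its plate's cutoff, the mean activation of sample wells plus 3 SD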
M5 antag: CHRM5 antagonism in calcium assay; inhibition, % at 3 µM; 0.59% of 360,000 active; AID 624040; CHO-hM5 cells, Fluo-8 calcium fluorescence, ACh EC80; P08912;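 active = inhibition above a per-plate cutoff, the mean of that plate's test compounds plus 3 SD, cut at about 27% in these data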;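 note: 0% = acetylcholine EC80 with DMSO and 100% = DMSO without agonist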
CHRM5 agonist: agonists of human muscarinic M5 receptor (CHRM5); AID 624037; 0.19% of 360,000 active; activation, % at 3 µM; CHO-K1 hM5 cells, Fluo-8 calcium fluorescence; 0% DMSO wells, 100% maximal acetylcholine response;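 active = activation above the run's mean over test compounds plus 3 SD, cut at about 23% in these data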;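 note: signal is peak over basal fluorescence ratio across the kinetic read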
CHRM4 antagonist: blocks acetylcholine activation of human M4 receptor | P08173 | CHO-hM4 cells, ACh EC80, Fluo-8 calcium fluorescence | inhibition, % at 3 µM | 0.73% of 360,000 active | AID 624125;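 active = inhibition above its plate's cutoff, the mean inhibition of sample wells plus 3 SD, cut at about 27% in these data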;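 note: 0% = acetylcholine EC80 with DMSO and 100% = DMSO without agonist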
M5 PAM: CHRM5 positive allosteric modulation; 0.3% of 360,000 active; activation, % at 3 µM; AID 624038; P08912; CHO-K1 hM5, Fluo-8 calcium, ACh EC20 PAM; 0% = ACh EC20, 100% = ACh EC100;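 active = activation above the run cutoff, the mean activation of all test compounds plus 3 SD, cut at about 18% in these data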
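System: CHO-K1 cell line with stable human muscarinic M5 receptor expression | Also added: EC20 acetylcholine as agonist stimulus | Compound: One concentration, 3 µM final (nominal) | Timing: Fluo-8 loading 80 min at 37 °C plus 30 min room temperature | Measured by: Fluo-8 calcium dye fluorescence, kinetic read | Read-out basis: % activation, ACh-normalized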
Numbers without * were called inactive.

SMILES	M4 ag	M4 PAM	M5 antag	CHRM5 agonist	CHRM4 antagonist	M5 PAM
CCCCn1nnnc1NCc1cccnc1	2	11	31*	6	-6	-2
CN(C)c1ccc(CC(=O)N2CCCCC2c2cc(C(=O)Nc3cccc(C#N)c3)no2)cc1 (stereo not given)	8	-5	2	1	-3	-8
OC(c1cc(F)cc(Cl)c1)c1ncc(-c2ccc(Cl)cc2)[nH]1 (stereo not given)	9	3	4	5	-2	-3
O=[N+]([O-])c1ccc(COc2cccnc2)cc1	2	-4	3	0	-7	-3
COc1cc(NC(=S)NCCN2CCOCC2)cc(OC)c1	0	23*	-2	-1	-9	6
Cc1ccc(N2C(=O)c3ccccc3NC2c2ccccc2O)cc1 (stereo not given)	1	-17	17	-8	45*	-8
Cc1ccc(CNC(=O)C2COc3ccccc3O2)cc1 (stereo not given)	0	-3	11	1	4	4
CC(=O)NS(=O)(=O)c1ccc(NC(=O)CSc2ccc(C)cc2)cc1	2	19*	-8	-1	-12	3
CC(=NNc1nc2ccccc2o1)c1cc2ccccc2cn1	11	0	28*	8	33*	-16
CCn1c(SCC(=O)N2CCCCC2C)nnc1-c1ccco1 (stereo not given)	1	-6	5	-1	5	-4
CCOc1ccc(N(CC(=O)NC2CC3CCC2C3)S(=O)(=O)c2ccc(C)cc2)cc1 (stereo not given)	-1	22*	8	-5	-14	2
CCCNC(=O)C12CCC(C)(c3nc4cc(C)c(C)cc4nc31)C2(C)C (stereo not given)	-1	23*	-3	13	-26	25*
CCCCCCN1C[C@H](n2cc(COC(=O)c3ccccc3)nn2)[C@@H](O)C[C@@H]1c1ccc(C)cc1	2	-5	-3	2	-4	-2
COc1ccc(OC)c(NC(=O)Nc2nnc([C@H]3C[C@H](O)[C@@H](CO)O3)s2)c1	0	2	3	1	-2	-1
Cc1cccc(N2CCN(C(=O)CCC(=O)N3CC(C)Oc4ccc(C)cc43)CC2C)c1 (stereo not given)	12	-19	3	2	101*	-8
CC(NC(=O)c1cc(COc2ccc3ncccc3c2)on1)c1ccc(F)cc1 (stereo not given)	22	-33	36*	-1	21	-31
COc1ccc(Nc2c(C3CC3)nc3nc(C)cc(C)n23)cc1	-2	28*	-3	3	-12	4
Cn1cc(Cc2ccc(C(=O)NCc3ccccc3)cn2)c2ccccc21	3	11	-2	1	-12	-2
CCOC(=O)c1ccc(N)cc1	0	-9	-4	0	2	-2
CC(=O)c1cccc(NC(=O)C(C)OC(=O)c2cccc(S(=O)(=O)N3CCN(C)CC3)c2)c1 (stereo not given)	2	2	0	44*	-1	-11
C(#CCN1CCCC1)CC(c1ccccc1)c1ccccc1	9	-23	75*	-7	69*	-21
O=S(=O)(Nc1ccc2c(c1)OCO2)c1cccs1	0	5	21	-2	-10	34*
COc1ccc(C(=O)C[C@@H]2OC[C@H](Cc3ccccc3)N2S(=O)(=O)c2ccc(C)cc2)cc1OC	5	-5	6	-1	3	-9
COc1ccc(-n2nc(C(=O)NCC(=O)NCCCN3CCCCCC3)c3ccccc3c2=O)cc1Cl	1	-21	0	-12	32*	6
CCCNC(=O)C1(C)CCCN(Cc2cc(-c3ccccc3)n(C)n2)C1 (stereo not given)	1	2	-5	0	-9	2
SMILES	M4 ag	M4 PAM	M5 antag	CHRM5 agonist	CHRM4 antagonist	M5 PAM
Cn1nc(C(F)(F)F)c(-c2cccc(C(F)(F)F)c2)c1NC(=O)Nc1ccc(F)cc1	14	-14	34*	3	8	-26
Brc1ccc(CN2CCCCCC2)cc1	1	4	6	-12	1	4
COc1cc(Br)cc(/C=N/NC(=O)Cc2ccc(C(F)(F)F)cc2[N+](=O)[O-])c1O	1	5	3	0	-3	-9
CCc1nc2c(OCC(=O)c3ccc(Cl)cc3Cl)cccn2c1N(C=O)Cc1ccccc1	7	-1	-8	-2	-9	-1
S=c1[nH]nc(CN2CCCCC2)n1-c1ccc(Cl)cc1	15	-7	10	2	2	-12
CCOC(=O)c1oc2ccc(Cl)cc2c1NC(C)=O	2	20*	8	-1	-9	1
O=C(COC(=O)Cc1ccc(F)cc1)Nc1ccc(Cl)cn1	0	1	-4	-1	-5	1
CCN(CC)CCN1c2ccccc2Sc2ccc3ccccc3c21	4	-15	80*	-7	20	-21
COC(=O)C1(C(=O)OC)c2cc3c(cc2CN(S(=O)(=O)c2ccc(C)cc2)C1CC(C)=O)OCO3 (stereo not given)	1	-1	-13	-2	-10	7
Cc1ccc(CNc2ccc(N3CCOCC3)cc2)cc1	2	14*	-1	4	-20	6
CCN(CC)CC(=O)NCC1(c2ccccc2)CCCC1	0	-23	5	-18	39*	1
CC(C)CC1CCCCC1OC(=O)C[N+]1(C)CCCCC1 (stereo not given)	1	-20	97*	-11	87*	-16
CCn1c(COc2ccc3ccccc3c2C)nnc1SCC(=O)Nc1cccc(C(=O)O)c1	0	25*	2	-1	-9	8
CCc1nc2ccc(C(=O)NCCNC(C)=O)cn2c1N(C)CCCc1ccccc1	4	-10	7	-2	10	-10
CC(=O)NC(c1ccccc1)c1nc(-c2cccc(C(F)(F)F)c2)cs1 (stereo not given)	1	-2	-2	-3	6	-1
Fc1cccc(F)c1/C=N/NC(=S)Nc1cccnc1	0	-3	6	-3	11	-3
Cc1cc(/C=C2/C(=O)N(C)C(=S)N2C)ccc1N1CCCC1	4	4	14	10	2	-4
